SENP6 block – inhibitors of human SENP6 protease. Recombinant SENP6 catalytic domain, aminoluciferin luminescence. actives 1.8% (n = 330,000). inhibition, % at 10 µM. AID 2599;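 active = inhibition above about 50% at the single tested dose, limit read from the data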;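 also: plate controls were DMSO wells with enzyme for no effect and DMSO wells lacking enzyme for full effect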
Target sequence (Q9GZR1 628-1112 limits assumed): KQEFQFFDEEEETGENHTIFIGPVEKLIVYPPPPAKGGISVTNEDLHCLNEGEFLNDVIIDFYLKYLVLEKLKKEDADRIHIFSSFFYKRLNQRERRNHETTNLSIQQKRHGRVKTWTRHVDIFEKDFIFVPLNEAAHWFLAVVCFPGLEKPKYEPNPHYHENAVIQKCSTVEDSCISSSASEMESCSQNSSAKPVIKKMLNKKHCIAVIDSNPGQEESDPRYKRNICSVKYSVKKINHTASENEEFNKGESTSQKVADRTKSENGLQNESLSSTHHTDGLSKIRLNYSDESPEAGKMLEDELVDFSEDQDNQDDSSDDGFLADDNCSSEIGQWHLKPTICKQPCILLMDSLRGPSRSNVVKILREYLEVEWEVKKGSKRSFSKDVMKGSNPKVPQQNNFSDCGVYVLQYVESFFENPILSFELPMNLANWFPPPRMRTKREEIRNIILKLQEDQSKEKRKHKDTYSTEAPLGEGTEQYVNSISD
Platelet DG rel – modulates dense granule release in human platelets. human platelet-rich plasma, SFLLRN dense granule ATP release, luminescence. inhibition, %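 (compounds screened at 7.5 µM in platelet-rich plasma)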. actives 0.22% (n = 300,000). AID 1663;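 active = mean replicate score, as percent of positive control, at or above 50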
SENP7 inh – inhibitors of human SENP7 protease. inhibition, % at 5 µM. recombinant SENP7, Z-RLRGG-aminoluciferin luminescence, 40 min. AID 434973. actives 1.5% (n = 330,000);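 active = inhibition above about 50% at the single test dose, limit read from the data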;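 also: plate controls were DMSO with enzyme for no effect and no enzyme buffer wells for full effect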
SENP8 block-1 – SENP8 (human) protease inhibition. actives 0.64% (n = 360,000). AID 602440. Q96LD8. inhibition, % at 20 µM. recombinant SENP8, Nedd8 substrate fluorescence; in the data active = inhibition mostly above about 40%, no sharp cut-off; inactive = mostly below about 27%
Target sequence (Q96LD8 whole entry, looked up): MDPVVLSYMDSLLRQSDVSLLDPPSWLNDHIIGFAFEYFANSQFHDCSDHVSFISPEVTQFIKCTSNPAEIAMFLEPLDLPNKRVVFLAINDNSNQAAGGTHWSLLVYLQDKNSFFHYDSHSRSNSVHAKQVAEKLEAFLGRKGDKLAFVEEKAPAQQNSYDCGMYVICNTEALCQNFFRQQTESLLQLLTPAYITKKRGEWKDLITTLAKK
SENP8 block-2 – inhibitors of human SENP8 protease; Q96LD8; purified SENP8, Z-RLRGG-aminoluciferin cleavage, luminescence; inhibition, % at 10 µM; actives 1.2% (n = 330,000); in the data active = inhibition above about 50%
SENP1 inh – SENP1 (human) catalytic domain inhibition; actives 0.21% (n = 360,000); recombinant SENP1 catalytic domain, CyPet-SUMO1-YPet FRET cleavage; inhibition, % at 10 µM; Q9P0U3;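 active = inhibition at least 30% at 10 µM, raw YFP signal under a set limit, fluorescence ratio 0.5 to 1.5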;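 also: 0% = enzyme with DMSO and 100% = no enzyme wells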
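System: Recombinant human SENP1 catalytic domain, His6-tagged | Incubation: Enzyme reaction for 50 min at room temperature, dark | Medium: Tris pH 8 with BME, BSA, NP40 and catalase | Also added: 25 nM SUMO1 FRET substrate | Compound: 10 µM single point, 0.5% DMSO | Measured by: FRET fluorescence in CFP and YFP emission channels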
SENP1 inh conf – confirmation of human SENP1 SUMO protease inhibitors; AID 651678; actives 34% (n = 520); shares compounds with SENP1 inh; recombinant SENP1, CyPet-SUMO1-YPet FRET cleavage; inhibition, % at 10 µM; in the data active = inhibition mostly above about 35%, no sharp cut-off; inactive = mostly below about 32%;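 also: 0% = enzyme with DMSO and 100% = no enzyme control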
SENP1 kinetic – confirmation of human SENP1 SUMO protease inhibitors, kinetic. shares compounds with SENP1 inh. recombinant SENP1, CyPet-SUMO1-YPet FRET kinetic cleavage. inhibition, % at 10 µM. actives 26% (n = 520). AID 651690; in the data active = inhibition mostly above about 32%, no sharp cut-off; inactive = mostly below about 29%;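 also: 0% = DMSO with enzyme and 100% = no enzyme substrate only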
* hit, by the source's call; i = inactive; ? = inconclusive; nt = no result shown. In the library only some 2.6% were active in any assay of this set; here they are far more common.

SMILES | SENP6 block | Platelet DG rel | SENP7 inh | SENP8 block-1 | SENP8 block-2 | SENP1 inh | SENP1 inh conf | SENP1 kinetic
CCOc1ccccc1C1C2CCCCC2(O)CCN1C(=O)c1cccs1 (stereo not given) | -12.1 | -6.1 | 8.2 | 7.1 | -3.3 | 3.7 | nt | nt
COC12CC(=O)C(C(C)=O)=C(O)C1(C)c1c(O)c(C)c(O)c(C(C)=O)c1O2 (stereo not given) | nt | nt | nt | 9.5 | nt | 32.5* | 32.5 | 18.4
Cn1c(N2CCOCC2)c(C#N)c2ccccc21 | -7.6 | 0.3 | -1.7 | 13.4 | 5.8 | -0.6 | nt | nt
O=C(Nc1ccc2c(c1)OCCO2)c1c(Cl)cccc1Cl | nt | nt | nt | 17.1 | nt | 1.9 | nt | nt
CCN(CC)CCNc1ccc(CO)c2oc3ccccc3c(=O)c12 | nt | nt | nt | 17.0 | nt | 46.8* | 48.0* | 39.5*
CN(C)c1ccc(/C=N/NC(=O)c2cccc(C(=O)N/N=C/c3ccc(N(C)C)cc3)n2)cc1 | 5.9 | 1.4 | 6.6 | -8.0 | -0.8 | 37.6* | -0.6 | 10.1
CC(c1ccco1)N(C(=O)c1cccs1)c1ccccn1 (stereo not given) | 3.3 | -3.7 | -7.1 | 19.8 | -11.6 | 30.2* | -6.1 | 6.3
CC(C)C(NC(=O)C12CC3CC(CC(C3)C1)C2)C(=O)N/N=C/C1=C(N2CCOCC2)C(=C\c2ccc([N+](=O)[O-])cc2)/CC1 (stereo not given) | -2.0 | 7.4 | 2.6 | 14.2 | -1.8 | 75.2* | 23.5 | 7.0
O=S(=O)(N/N=C/c1ccc(N2CCOCC2)cc1)c1ccccc1 | -34.7 | 0.7 | 2.2 | 13.2 | 7.7 | 37.2* | 32.3 | 24.6
COc1ccc2c(c1)c1nc3ccccc3nc1n2Cc1ccc(OC(C)C)c(OC)c1 | -8.1 | 2.2 | -2.7 | 23.1 | -8.5 | 34.8* | 46.7* | 34.3*
COc1ncc(-c2ccc(N3C(c4ccc([N+](=O)[O-])cc4)=Cc4ccccc4C3CC(C)=O)cc2)cn1 (stereo not given) | nt | nt | nt | 16.8 | nt | 48.1* | 18.2 | 11.1
CCOC(=O)c1sc2nc(C)nc(NCc3ccc(F)cc3)c2c1C | -26.9 | 9.0 | -1.4 | -330.9 | 1.7 | 36.4* | -18.9 | 17.9
CN(C)c1ccc(C=Nc2ccccc2)cc1 | -10.8 | 3.7 | -3.2 | -0.2 | -5.8 | -1.2 | nt | nt
O=C(OCc1ccc(O)cc1)c1c(-c2ccsc2)oc2ccc(N3CCOCC3)cc12 | -10.0 | -5.4 | -1.5 | -145.7 | 1.4 | 36.3* | 18.7 | 20.7
CCOC(=O)[C@]12CCCC=C1N(Cc1ccc3c(c1)OCO3)C(=O)[C@H](CC(=O)N1CCOCC1)C2 | nt | nt | nt | 31.9 | nt | 1.8 | nt | nt
COc1ccc2c(=O)cc(-c3ccncc3)oc2c1OC | nt | nt | nt | 9.4 | nt | 3.2 | nt | nt
CCC(=O)NC(c1ccco1)c1cc(Br)c2cccnc2c1O (stereo not given) | nt | nt | nt | 10.4 | nt | -7.0 | nt | nt
O=C(Nc1ccc(F)cc1)C(c1cc2ccccc2o1)N1CCN(c2ccncc2)CC1 (stereo not given) | nt | nt | nt | 19.0 | nt | -2.3 | nt | nt
CCN(CC)CCNc1cccc2sc3ccccc3c(=O)c12 | nt | nt | nt | 44.5* | nt | 32.5* | 38.5* | 25.9
Nc1c2c(nc3ccc(Br)cc13)N(Cc1ccccc1)CC2 | 1.5 | -0.3 | 1.0 | -2.0 | -1.3 | 58.8* | 13.2 | 9.4
O=C(Cn1nc(C(=O)O)c2ccccc2c1=O)NC12CC3CC(CC(C3)C1)C2 | -33.6 | 0.3 | -5.0 | 4.8 | -11.3 | 1.2 | nt | nt
O=C(Nc1ccc2nsnc2c1)N1CCCCC1 | 13.5 | 1.7 | 1.1 | i | 2.5 | 30.7* | -7.8 | -6.0
O=[N+]([O-])c1ccc(C2=Nc3cc(Cl)ccc3OC2)cc1 | -0.8 | 5.9 | -8.4 | -5.3 | -9.8 | 15.3 | nt | nt
Cc1ccccc1C[n+]1cccc2ccccc21 | -3.4 | -5.0 | 0.7 | 12.2 | -7.0 | 34.1* | 6.4 | 2.5
Cc1nc(C)c(C(=O)N/N=C/c2cc(Br)ccc2O)s1 | 6.5 | -3.4 | -0.9 | -91.3 | -8.4 | -36.0 | nt | nt
SMILES | SENP6 block | Platelet DG rel | SENP7 inh | SENP8 block-1 | SENP8 block-2 | SENP1 inh | SENP1 inh conf | SENP1 kinetic
Cc1cccc(/C=N/n2c(-c3ccccc3)n[nH]c2=S)c1O | -16.2 | 2.4 | 1.0 | 16.6 | 4.5 | 30.8* | -6.1 | 13.3
O=C(O)CCC(=O)N1CN2CN(C(=O)CCC(=O)O)CC([N+](=O)[O-])(C2)C1 | -15.4 | 3.7 | 3.2 | 19.2 | -2.0 | 3.0 | nt | nt
Cc1ccc(S(=O)(=O)N(C)C)cc1NC(=O)COC(=O)COc1ccc2c(c1)CCC2 | -12.1 | 1.7 | 0.8 | 5.0 | 2.3 | 2.6 | nt | nt
Cc1nc(-c2ccc(F)cc2)c(CC(=O)N2CCN(S(=O)(=O)c3cccc([N+](=O)[O-])c3)CC2)s1 | -0.1 | nt | -6.3 | 6.4 | -4.4 | 35.0* | 10.3 | 2.5
CCOC(=O)c1sc2cc([N+](=O)[O-])cc(SCCO)c2c1N | -1.3 | -7.2 | 0.8 | 20.3 | -4.6 | 50.1* | 20.3 | 12.2
CCOC(=O)/C=C/c1cc(F)ccc1O | nt | nt | nt | -407.6 | nt | 66.2* | 39.8* | 38.2*
Cc1ccc(S(=O)(=O)Nc2nc3ccccc3nc2N2CCN(c3ccccc3F)CC2)cc1 | -8.9 | 7.5 | 1.2 | -482.0 | 0.8 | -5.3 | nt | nt
COc1ccc(S(=O)(=O)N(C)C)cc1NC(=O)COC(=O)C1CC1 | -10.7 | nt | -7.2 | 10.4 | -2.1 | 3.1 | nt | nt
COc1cc(Nc2nc3c(N)cc(C(F)(F)F)cc3nc2-c2ccccc2)cc(OC)c1OC | nt | nt | nt | 13.9 | nt | 45.6* | 2.4 | 2.8
Nc1c(-c2ccc(C(F)(F)F)cc2)nc2ncccn12 | nt | nt | nt | -1.9 | nt | 52.9* | 15.6 | 8.6
O=C(Nc1cccc(-c2ccc(N3CCOCC3)nn2)c1)c1ccccc1 | 26.8 | 0.0 | 26.0 | -18.5 | 5.1 | 0.3 | nt | nt
COC(=O)c1ccc(N/N=C/c2cc([N+](=O)[O-])cc(OC)c2O)cc1 | 33.8 | 3.4 | 17.1 | 35.2 | 29.1 | 48.6* | 5.1 | -1.1
Oc1ccc(Br)cc1/C=N/n1c(-c2ccccc2)n[nH]c1=S | -6.0 | -6.6 | -11.6 | 2.9 | -10.9 | -28.5 | nt | nt
CC(C)OCCCNC(=O)c1ccc(CS(=O)(=O)c2cccc(C(F)(F)F)c2)o1 | 11.0 | 1.0 | -1.7 | 3.3 | -6.1 | 2.9 | nt | nt
COc1ccccc1NC(=O)c1cc2n(n1)C(C(F)(F)F)CC(c1ccc3c(c1)OCO3)N2 (stereo not given) | -3.0 | ? | -2.3 | 13.7 | -1.0 | 38.3* | 31.1 | 22.6
Cc1cc(/C=C(\C#N)c2nc3ccccc3[nH]2)c(C)n1C | -0.7 | -1.3 | 0.2 | -82.7 | -5.3 | -42.9 | nt | nt
O=[N+]([O-])c1ccc(N/N=C/c2cccc(O)c2O)c(S(=O)(=O)N2CCOCC2)c1 | -1.2 | -4.2 | 13.4 | 6.8 | 7.7 | -55.4 | nt | nt
CCN1/C(=C\C=C2\C(=O)N(C)C(=S)N2C)Sc2ccccc21 | -4.0 | 7.4 | 5.1 | 20.7 | 9.2 | 37.3* | -9.2 | -11.3

High-throughput results deposited in PubChem by several laboratories.
